This assay concerns the target O-acetylserine sulfhydrylase (Mycobacterium tuberculosis (strain ATCC 25618 / H37Rv), UniProt P9WP55). The experiment in a line: Inhibition of Mycobacterium tuberculosis CysK1 using O-acetyl-L-serine as substrate assessed as L-cycteine formation after 5 mins by spectrophotometric analysis. In a few lines: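 Dose–response: serial 1:3 dilutions prepared in 50% DMSO (final DMSO 5%). Final mix was 100 mM MOPS pH 7.0, 2 mM O-acetyl-L-serine, […] CysK1, preincubated 5 min at room temperature. The reaction was started with sodium sulphide (final 1 mM). Aliquots taken at time intervals were assayed for L-cysteine by acid-ninhydrin. Specific activity vs concentration was fitted to a sigmoid for IC50.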

As to `O=C1Nc2c(c(=O)nc3sc([N+](=O)[O-])cn23)C(c2ccccc2C(F)(F)F)N1` (configuration not stated), the IC50 was determined as 17.7 µM.
Next, `Cc1ccccc1C1NC(=S)Nc2c1c(=O)nc1sc([N+](=O)[O-])cn21` (configuration not stated): 17.7 µM.

As usually defined, the IC50 is the point on the concentration scale where inhibition reaches its midpoint.
